Assay results published in ChEMBL document CHEMBL1142289, “Discovery of sulfonylalkylamides: A new class of orally active factor Xa inhibitors” (Bioorg Med Chem, 2008).

Tests used:
[1] = molecular target: Coagulation factor X (Homo sapiens, UniProt P00742); assay: Inhibition of human factor 10a
Method in brief: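 Human FXa was preincubated with compound in DMSO; 3 mM chromogenic substrate (stock) was added for 10 min at 37 °C. Inhibition was computed against DMSO control, with IC50 from least-squares regression; duplicate means.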

[2] = tested on: Plasma; assay: Anticoagulant potency in human plasma assessed as concentration required to double prothrombin time after 4 mins; type: functional
Method in brief: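 Human normal plasma was preincubated with compound in DMSO at 37 °C for 4 min. Clotting was started with thromboplastin and PT was timed on an automatic coagulometer. Prolongation was referenced to DMSO vehicle, and PT2 (clotting-time doubling concentration) was obtained from a least-squares regression line. Duplicate measurements, averaged.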

[3] = tested on: Plasma; assay: Anticoagulant potency in mouse plasma assessed as concentration required to double prothrombin time after 4 mins; type: functional
[4] = tested on: Mus musculus; assay: Ex vivo anticoagulant potency in ICR mouse blood at 30 mg/kg, po after 1 hr expressed as ratio of prothrombin time in drug treated animal to control; type: functional
Method in brief: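 Male ICR mice (30-35 g), fasted >12 h, received compound orally at 30 mg/kg as a suspension in 0.5% methylcellulose; controls got vehicle alone (n = 3-5). Aortic blood was taken at 1 h under pentobarbital into 3.8% citrate (9:1). Platelet-poor plasma (1000g, 10 min) was preincubated 4 min at 37 °C, then thromboplastin added. Clotting time expressed as ratio versus control.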

[5] = molecular target: CYP3A4 (Homo sapiens, UniProt P08684); assay: Inhibition of human CYP3A4 at 1 uM by spectrofluorimeter; type: ADME
CYP3A4, sequence (P08684 whole entry): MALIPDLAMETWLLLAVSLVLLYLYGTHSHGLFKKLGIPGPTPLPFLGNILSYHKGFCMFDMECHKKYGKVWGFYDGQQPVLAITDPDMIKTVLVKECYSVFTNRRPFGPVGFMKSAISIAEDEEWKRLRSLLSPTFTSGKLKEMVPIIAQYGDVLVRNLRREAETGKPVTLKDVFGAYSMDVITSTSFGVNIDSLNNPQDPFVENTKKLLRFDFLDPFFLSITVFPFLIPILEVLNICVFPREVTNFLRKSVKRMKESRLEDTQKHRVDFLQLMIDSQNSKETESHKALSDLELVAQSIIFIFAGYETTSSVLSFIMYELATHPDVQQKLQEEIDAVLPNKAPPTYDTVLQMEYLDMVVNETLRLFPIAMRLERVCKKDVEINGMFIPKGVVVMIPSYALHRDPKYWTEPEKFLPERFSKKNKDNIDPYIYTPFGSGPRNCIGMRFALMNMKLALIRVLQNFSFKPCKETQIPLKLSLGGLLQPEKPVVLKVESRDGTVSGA
Method in brief: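 Microsomes from CYP3A4-expressing insect cells were incubated with 40 µM 7-benzyloxyquinoline and 1 µM test compound. Metabolite formed was quantified with a spectrofluorometer.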

[6] = molecular target: Prothrombin (Homo sapiens, UniProt P00734); assay: Inhibition of human thrombin
Method in brief: (§1)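 Chromogenic assays at 37 °C. Final enzyme levels: thrombin 0.080 U/mL, trypsin 0.040 µg/mL, plasmin 0.040 U/mL, kallikrein 0.020 U/mL, t-PA 4000 U/mL. Compound was preincubated with enzyme in buffer for 30 min, then substrate added and p-nitroanilide release monitored continuously for 5 min at 405 nm. Ki taken from Lineweaver–Burk plots across substrate concentrations.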

[7] = molecular target: Plasma kallikrein (Homo sapiens, UniProt P03952); assay: Inhibition of human kallikrein; method in brief: as §1
Plasma kallikrein, sequence (P03952 20-390 limits assumed): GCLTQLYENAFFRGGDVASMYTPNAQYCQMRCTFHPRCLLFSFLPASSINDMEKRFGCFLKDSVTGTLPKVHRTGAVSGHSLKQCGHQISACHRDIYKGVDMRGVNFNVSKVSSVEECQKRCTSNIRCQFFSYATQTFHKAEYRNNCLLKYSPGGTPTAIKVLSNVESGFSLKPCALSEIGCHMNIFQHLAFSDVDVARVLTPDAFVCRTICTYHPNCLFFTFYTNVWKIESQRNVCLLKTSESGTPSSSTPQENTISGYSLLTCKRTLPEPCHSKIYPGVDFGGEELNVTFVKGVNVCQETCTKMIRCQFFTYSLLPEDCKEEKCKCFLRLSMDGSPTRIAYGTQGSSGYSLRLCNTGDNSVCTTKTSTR
Plasma kallikrein, sequence (P03952 391-638 limits assumed): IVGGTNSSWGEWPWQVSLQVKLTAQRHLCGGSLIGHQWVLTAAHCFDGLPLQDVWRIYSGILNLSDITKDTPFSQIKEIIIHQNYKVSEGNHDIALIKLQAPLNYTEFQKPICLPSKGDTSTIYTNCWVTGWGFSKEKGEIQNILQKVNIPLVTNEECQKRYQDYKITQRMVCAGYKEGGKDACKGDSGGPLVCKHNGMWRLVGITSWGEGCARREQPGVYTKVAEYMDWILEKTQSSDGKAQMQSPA

[8] = molecular target: Trypsin (Homo sapiens, UniProt P07477+P07478+P35030); assay: Inhibition of human trypsin; type: protein assay; method in brief: as §1
[9] = molecular target: Plasminogen (Homo sapiens, UniProt P00747); assay: Inhibition of human plasmin; method in brief: as §1
Plasminogen, sequence (P00747 97-580 limits assumed): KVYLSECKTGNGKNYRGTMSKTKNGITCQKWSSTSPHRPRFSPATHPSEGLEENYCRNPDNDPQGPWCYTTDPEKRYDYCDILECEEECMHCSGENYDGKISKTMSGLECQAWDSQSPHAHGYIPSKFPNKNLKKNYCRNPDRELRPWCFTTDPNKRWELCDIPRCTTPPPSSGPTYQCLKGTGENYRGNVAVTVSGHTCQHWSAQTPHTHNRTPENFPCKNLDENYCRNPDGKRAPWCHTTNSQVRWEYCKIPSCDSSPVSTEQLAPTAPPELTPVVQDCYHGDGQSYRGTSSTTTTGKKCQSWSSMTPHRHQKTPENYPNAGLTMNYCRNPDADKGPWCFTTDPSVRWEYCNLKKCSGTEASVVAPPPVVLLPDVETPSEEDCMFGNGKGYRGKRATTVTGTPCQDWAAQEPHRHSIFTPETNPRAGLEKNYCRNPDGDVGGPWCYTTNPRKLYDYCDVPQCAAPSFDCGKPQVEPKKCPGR
Plasminogen, sequence (P00747 581-810 limits assumed): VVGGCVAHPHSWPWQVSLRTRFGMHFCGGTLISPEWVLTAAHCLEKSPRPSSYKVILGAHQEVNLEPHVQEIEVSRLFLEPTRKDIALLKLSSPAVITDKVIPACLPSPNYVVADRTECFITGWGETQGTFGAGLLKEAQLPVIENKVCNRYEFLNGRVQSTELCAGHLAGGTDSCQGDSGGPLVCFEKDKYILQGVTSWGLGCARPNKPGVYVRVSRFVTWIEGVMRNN

[10] = molecular target: Tissue-type plasminogen activator (Homo sapiens, UniProt P00750); assay: Inhibition of human tPA; method in brief: as §1
Tissue-type plasminogen activator, sequence (P00750 whole entry): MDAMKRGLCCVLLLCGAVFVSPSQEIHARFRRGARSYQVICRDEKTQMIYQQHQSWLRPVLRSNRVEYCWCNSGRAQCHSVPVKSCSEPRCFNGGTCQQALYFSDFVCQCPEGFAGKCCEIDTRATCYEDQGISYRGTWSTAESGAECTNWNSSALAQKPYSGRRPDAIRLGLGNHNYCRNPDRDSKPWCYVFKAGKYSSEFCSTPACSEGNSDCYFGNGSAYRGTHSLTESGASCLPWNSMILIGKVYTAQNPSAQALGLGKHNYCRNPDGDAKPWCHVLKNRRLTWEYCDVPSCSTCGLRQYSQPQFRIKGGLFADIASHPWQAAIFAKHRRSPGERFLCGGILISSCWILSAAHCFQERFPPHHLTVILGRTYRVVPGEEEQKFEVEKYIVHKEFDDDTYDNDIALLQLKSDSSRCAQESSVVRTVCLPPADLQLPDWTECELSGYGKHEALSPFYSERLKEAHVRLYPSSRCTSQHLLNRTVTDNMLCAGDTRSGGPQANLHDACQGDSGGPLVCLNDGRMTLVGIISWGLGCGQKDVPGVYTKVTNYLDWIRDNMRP

[11] = Drug concentration in cynomolgus monkey at 1 mg/kg, iv after 5 mins; type: ADME, organism-based, Macaca fascicularis; design: dose 1 mg/kg, route intravenous; settings: in vivo, read-out: Activity
Method in brief: (§2)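 Male cynomolgus monkeys (n = 3), fasted; dosed iv (1 mg/kg in DMA/PEG400) or po (1 mg/kg, 0.5% methylcellulose suspension). Femoral vein blood drawn up to 24 h; plasma deproteinized with acetonitrile, diluted with 0.01 M ammonium formate pH 3.0, and analysed by LC/MS/MS (ODS column, positive ion turbo ionspray). Values given as mean ± SD of three determinations.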

[12] = tested on: Cynomolgus monkey; assay: AUC in cynomolgus monkey at 1 mg/kg, iv; type: ADME, organism-based, Macaca fascicularis, Plasma; design: dose 1 mg/kg, route intravenous; settings: in vivo; method in brief: as §2
[13] = Mean residence time in cynomolgus monkey at 1 mg/kg, iv; type: ADME, organism-based, Macaca fascicularis; design: dose 1 mg/kg, route intravenous; settings: in vivo; method in brief: as §2
[14] = Volume of distribution at steady state in cynomolgus monkey at 1 mg/kg, iv; type: ADME, organism-based, Macaca fascicularis; design: dose 1 mg/kg, route intravenous; settings: in vivo, read-out: Vdss; method in brief: as §2
[15] = Total clearance in cynomolgus monkey at 1 mg/kg, iv; type: ADME, organism-based, Macaca fascicularis; design: dose 1 mg/kg, route intravenous; settings: in vivo; method in brief: as §2
[16] = Cmax in cynomolgus monkey at 1 mg/kg, po; type: ADME, organism-based, Macaca fascicularis; design: dose 1 mg/kg, route oral; settings: in vivo; method in brief: as §2
[17] = Tmax in cynomolgus monkey at 1 mg/kg, po; type: ADME, organism-based, Macaca fascicularis; design: dose 1 mg/kg, route oral; settings: in vivo; method in brief: as §2
[18] = AUC in cynomolgus monkey at 1 mg/kg, po; type: ADME, organism-based, Macaca fascicularis; design: dose 1 mg/kg, route oral; settings: plasma; method in brief: as §2
[19] = Mean residence time in cynomolgus monkey at 1 mg/kg, po; type: ADME, organism-based, Macaca fascicularis; design: dose 1 mg/kg, route oral; settings: in vivo; method in brief: as §2
[20] = Oral bioavailability in cynomolgus monkey at 1 mg/kg; type: ADME, organism-based, Macaca fascicularis; settings: in vivo; method in brief: as §2
[21] = tested on: Cynomolgus monkey; assay: Ex vivo anticoagulant potency in cynomolgus monkey blood assessed as prothrombin time prolongation at 3 mg/kg, po after 0.5 hr; type: functional, Macaca fascicularis
Method in brief: (§3)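 Male cynomolgus monkeys (3.5-4 kg), fasted >12 h, n = 3, given 3 mg/kg orally. Femoral vein blood was drawn into 3.8% citrate (9:1) at intervals, spun at 1000g for 10 min to platelet-poor plasma, and PT measured with thromboplastin on a coagulometer. Results are % of basal value, mean ± SEM.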

[22] = tested on: Cynomolgus monkey; assay: Ex vivo anticoagulant potency in cynomolgus monkey blood assessed as prothrombin time prolongation at 3 mg/kg, po after 1 hr; type: functional, Macaca fascicularis; method in brief: as §3
[23] = tested on: Cynomolgus monkey; assay: Ex vivo anticoagulant potency in cynomolgus monkey blood assessed as prothrombin time prolongation at 3 mg/kg, po after 2 hrs; type: functional, Macaca fascicularis; method in brief: as §3
[24] = tested on: Cynomolgus monkey; assay: Ex vivo anticoagulant potency in cynomolgus monkey blood assessed as prothrombin time prolongation at 3 mg/kg, po after 4 hrs; type: functional, Macaca fascicularis; method in brief: as §3
[25] = tested on: Cynomolgus monkey; assay: Ex vivo anticoagulant potency in cynomolgus monkey blood assessed as prothrombin time prolongation at 3 mg/kg, po after 8 hrs; type: functional, Macaca fascicularis; method in brief: as §3
[26] = tested on: Plasma; assay: Anticoagulant potency in cynomolgus monkey plasma assessed as concentration required to double prothrombin time; type: functional, Macaca fascicularis

Coagulation factor X, sequence (P00742 41-179 limits assumed): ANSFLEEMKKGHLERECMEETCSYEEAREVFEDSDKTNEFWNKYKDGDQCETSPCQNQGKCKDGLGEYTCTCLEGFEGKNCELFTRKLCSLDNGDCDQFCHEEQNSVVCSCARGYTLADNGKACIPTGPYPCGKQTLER
Coagulation factor X, sequence (P00742 235-488 limits assumed): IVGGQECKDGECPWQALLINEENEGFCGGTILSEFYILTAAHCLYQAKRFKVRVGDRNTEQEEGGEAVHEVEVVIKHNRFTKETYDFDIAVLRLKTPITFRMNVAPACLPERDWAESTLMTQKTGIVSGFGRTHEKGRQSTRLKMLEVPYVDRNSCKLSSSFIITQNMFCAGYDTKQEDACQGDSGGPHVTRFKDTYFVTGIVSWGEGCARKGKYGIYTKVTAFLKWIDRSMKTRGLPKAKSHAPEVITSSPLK

Cc1cc(N2CCC(N(C)C(=O)CCS(=O)(=O)c3ccc4cc(Cl)ccc4c3)CC2)ccn1
IC50 [1]: 61 nM | Ki [1]: 15 nM | Activity [2]: 1.6 µM | Activity [3]: 4.8 µM | Ratio [4]: 1.6 | inhibition at 1 µM [5]: 40% | Ki [6]: 7.5 µM | Ki [7]: 3 µM | Ki [8]: > 200 µM | Ki [9]: > 200 µM | Ki [10]: 67 µM | concentration at 5 min [11]: 565 ng/mL | AUC [12]: 1.58 µg·h/mL | MRT [13]: 4.54 h | Vd [14]: 3.29 L/kg | clearance [15]: 12.2 mL/min/kg | Cmax [16]: 134 ng/mL | Tmax [17]: 2 h | AUC [18]: 1030 ng·h/mL | MRT [19]: 6.6 h | bioavailability [20]: 66.7% | Activity [21]: 142% | Activity [22]: 133.6% | Activity [23]: 146.9% | Activity [24]: 144.6% | Activity [25]: 117.7% | Activity [26]: 1.1 µM

O=C(NCCCS(=O)(=O)c1ccc2cc(Cl)ccc2c1)C1CCN(c2ccncc2)CC1
IC50 [1]: 470 nM

Cc1cc(N2CCC(N(C)C(=O)CCS(=O)(=O)c3cc4cc(Cl)ccc4s3)CC2)ccn1
IC50 [1]: > 5000 nM

Cc1ccc2cc(S(=O)(=O)CCC(=O)N(C)C3CCN(c4ccnc(C)c4)CC3)ccc2c1
IC50 [1]: 720 nM

O=C(C1CCN(c2ccncc2)CC1)N1CCN(S(=O)(=O)c2ccc3cc(Cl)ccc3c2)CC1
IC50 [1]: 33 nM

CN(C(=O)CCCS(=O)(=O)c1ccc2cc(Cl)ccc2c1)C1CCN(c2ccncc2)CC1
IC50 [1]: 140 nM

CCN(CCCS(=O)(=O)c1ccc2cc(Cl)ccc2c1)C(=O)C1CCN(c2ccncc2)CC1
IC50 [1]: 120 nM | Activity [2]: 3.2 µM

CCOC(=O)CN(C(=O)CCS(=O)(=O)c1ccc2cc(Cl)ccc2c1)C1CCN(c2ccncc2)CC1
IC50 [1]: 60 nM | Activity [2]: 1.1 µM | Activity [3]: 10 µM | Ratio [4]: 1.1

O=C(CCS(=O)(=O)c1ccc2cc(Cl)ccc2c1)N1CCN(c2ccncc2)CC1
IC50 [1]: 160 nM

CN(C(=O)CS(=O)(=O)c1ccc2cc(Cl)ccc2c1)C1CCN(c2ccncc2)CC1
IC50 [1]: 720 nM

CN(C(=O)CCS(=O)(=O)c1ccc2cc(Cl)ccc2c1)C1CCN(c2ccnc(CO)c2)CC1
IC50 [1]: 110 nM | Activity [2]: 1.5 µM | Activity [3]: 6.4 µM | Ratio [4]: 1.1 | inhibition at 1 µM [5]: 21%

CN(C(=O)CCS(=O)(=O)c1ccc2cc(Cl)ccc2c1)C1CCN(c2ccncc2)CC1
IC50 [1]: 50 nM | Activity [2]: 1 µM | Activity [3]: 8 µM | Ratio [4]: 1.6 | inhibition at 1 µM [5]: 81%

CCOC(=O)CN(CCCS(=O)(=O)c1ccc2cc(Cl)ccc2c1)C(=O)C1CCN(c2ccncc2)CC1
IC50 [1]: 64 nM | Activity [2]: 1.9 µM | Activity [3]: 11 µM | Ratio [4]: 1

CC(C)N(CCCS(=O)(=O)c1ccc2cc(Cl)ccc2c1)C(=O)C1CCN(c2ccncc2)CC1
IC50 [1]: 250 nM | Activity [2]: 8.4 µM

Cc1cc(N2CCC(N(C)C(=O)CCS(=O)(=O)c3ccc4ccc(Cl)cc4c3)CC2)ccn1
IC50 [1]: > 5000 nM

Cc1cc(N2CCC(N(C)C(=O)CCS(=O)(=O)c3cc4ccc(Cl)cc4s3)CC2)ccn1
IC50 [1]: > 5000 nM

Cc1cc(N2CCC(N(C)C(=O)CCS(=O)(=O)c3ccc4cc(Cl)ccc4c3)CC2)cc(C)n1
Activity [2]: 1.6 µM | Activity [3]: 4.1 µM | Ratio [4]: 1.3 | inhibition at 1 µM [5]: 40%

CN(CCCS(=O)(=O)c1ccc2cc(Cl)ccc2c1)C(=O)C1CCN(c2ccncc2)CC1
Activity [2]: 1.7 µM | Activity [3]: 17 µM | Ratio [4]: 1.3

CCOC(=O)CCN(C(=O)CCS(=O)(=O)c1ccc2cc(Cl)ccc2c1)C1CCN(c2ccncc2)CC1
Activity [2]: 0.85 µM | Activity [3]: 14 µM | Ratio [4]: 1

NC(=O)CN(CCCS(=O)(=O)c1ccc2cc(Cl)ccc2c1)C(=O)C1CCN(c2ccncc2)CC1
IC50 [1]: 120 nM | Activity [2]: 2.1 µM

Cc1cc(N2CCC(N(C)C(=O)CCS(=O)(=O)c3ccc4c(Cl)cccc4c3)CC2)ccn1
IC50 [1]: > 5000 nM

CN(C(=O)CCS(=O)(=O)c1ccc2cc(Cl)ccc2c1)C1CCN(c2ccnc(N)c2)CC1
IC50 [1]: 79 nM | Activity [2]: 3.6 µM | inhibition at 1 µM [5]: 49%

CN(CCS(=O)(=O)c1ccc2cc(Cl)ccc2c1)C(=O)C1CCN(c2ccncc2)CC1
IC50 [1]: 840 nM

O=C(O)CN(CCCS(=O)(=O)c1ccc2cc(Cl)ccc2c1)C(=O)C1CCN(c2ccncc2)CC1
IC50 [1]: 54 nM | Activity [2]: 1.8 µM | Activity [3]: 14 µM | Ratio [4]: 1

NCCN(C(=O)CCS(=O)(=O)c1ccc2cc(Cl)ccc2c1)C1CCN(c2ccncc2)CC1
IC50 [1]: 95 nM | Activity [2]: 0.63 µM | Activity [3]: 8.6 µM | Ratio [4]: 1

CC(=N)N1CC[C@H](Oc2ccc([C@H](Cc3ccc4ccc(C(=N)N)cc4c3)C(=O)O)cc2)C1 [DX-9065A]
Activity [2]: 0.69 µM | Activity [3]: 6.8 µM
